# OX1R antag-1: blocks the human orexin 1 receptor. O43613. CHO/OX1R cells, Fluo-8 calcium fluorescence, orexin A. inhibition, % at 5 µM. 330,000 tested, 0.43% active;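 active = inhibition above its plate's threshold, mean inhibition of all tested compounds on the plate plus 3 SD, cut at about 37% in these data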;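 also: 0% = orexin A challenge wells and 100% = SB-334867-A antagonist wells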
# CHO parental Ca: counter-screen for OX1R antagonists: effect in parental CHO cells | parental CHO-K1, ATP-induced calcium, Fluo-8 fluorescence | 330,000 tested, 0.63% active | AID 463079 | inhibition, % at 5.6 µM;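 active = inhibition above that plate's mean sample inhibition plus 3 SD, cut at about 26% in these data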;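 also: 0% = ATP-challenged DMSO wells and 100% = DMSO wells without ATP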
#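 Measured by: calcium-sensitive Fluo-8 fluorescence / Test system: CHO parental line / Controls: ATP-challenged DMSO wells low, unchallenged DMSO wells high / Measure: % inhibition / Compound: single nominal dose of 5.6 µM per compound / Replicates: single well per compound, no replicates / Reagent: ATP as calcium-mobilizing challenge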
# GPR7 antagonist: antagonists of human GPR7 (neuropeptides B/W receptor 1); GPR7-expressing cells, fluorescence antagonist assay; inhibition, % at 4.4 µM; 290,000 tested, 1.1% active; in the data active = inhibition above about 16%, passing the limit was not always enough;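 also: cells stimulated with the agonist NPW; 0% = agonist with vehicle and 100% = vehicle without agonist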
# Target sequence (P48145 whole entry, looked up): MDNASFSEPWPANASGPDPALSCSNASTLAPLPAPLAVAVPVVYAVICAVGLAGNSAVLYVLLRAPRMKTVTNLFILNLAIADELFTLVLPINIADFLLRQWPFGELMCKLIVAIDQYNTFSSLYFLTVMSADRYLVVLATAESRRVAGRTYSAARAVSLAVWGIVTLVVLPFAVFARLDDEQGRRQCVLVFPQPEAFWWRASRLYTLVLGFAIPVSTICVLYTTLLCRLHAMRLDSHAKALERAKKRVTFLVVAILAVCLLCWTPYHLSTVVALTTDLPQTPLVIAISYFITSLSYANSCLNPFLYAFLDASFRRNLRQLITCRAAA
# TAAR1 agonist: agonists of human TAAR1 | CHO RD-HGA16 TAAR1, Fluo-8 calcium fluorescence; vehicle wells 0%, saturating PEA agonist 100% | 360,000 tested, 0.99% active | activation, % at 3 µM;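 active = activation above the mean activation of all test compounds in the run plus 3 SD, cut at about 38% in these data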
#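 test system = CHO RD-HGA16 cells carrying human TAAR1 plus Gα16 | schedule = 17-24 h seeding, 75 min 37 °C dye, 30 min RT | compound dosing = 3 µM single concentration | control set = DMSO and PEA EC100 | replicates = n 1 | signal = Fluo-8 fluorescence, 5 s baseline then 140 s kinetic read | measure = percent activation vs PEA EC100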
# OX1R antag-2: blocks the human orexin 1 receptor. OX1R-expressing cells, FRET antagonist read-out. 330,000 tested, 1.8% active. inhibition, % at 6.6 µM. O43613; in the data active = inhibition mostly above about 38%, no sharp cut-off; inactive = mostly below about 40%;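 also: 0% = agonist challenge alone and 100% = reference antagonist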
# TAAR1 antagonist: antagonists of human TAAR1 | CHO RD-HGA16 TAAR1, Fluo-8 calcium fluorescence, antagonist | inhibition, % at 3 µM | 360,000 tested, 1.5% active | AID 624466;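 active = inhibition above a per-plate cutoff, the mean inhibition of test compounds on that plate plus 3 SD, cut at about 49% in these data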;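 also: 0% = DMSO plus EC80 beta-PEA response and 100% = DMSO alone without agonist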
#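 Assay system: RD-HGA16 CHO cells with stable hTAAR1 and Gα16 / Reagent: EC80 β-phenethylamine stimulus / Doses: 3 µM, single point / Timing: dye loading 75 min at 37 °C, then 30 min room temperature / Measured by: Fluo-8 intracellular calcium dye fluorescence, real-time kinetic reads / Controls: vehicle wells and EC80 agonist wells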
# nonsel antag count: nonselective antagonist in TAAR1 antagonist counter-screen. counterscreen cell line, calcium fluorescence, antagonist mode. shares compounds with TAAR1 antagonist. 2,400 tested, 77% active. inhibition, % at 3 µM; in the data active = inhibition above about 22%;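 also: CHO-Ga16 host cells stimulated with ATP at an EC80 level; 0% = agonist EC80 plus vehicle and 100% = vehicle without agonist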
# TAAR1 ant conf: confirmation of human TAAR1 antagonists | 2,400 tested, 40% active | inhibition, % at 3 µM | AID 651785 | TAAR1-expressing cells, fluorescence antagonist read-out | shares compounds with TAAR1 antagonist; in the data active = inhibition above about 49%;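 also: CHO-Ga16 host cells challenged with agonist PEA near its EC80; 0% = agonist at EC80 plus vehicle and 100% = vehicle with no agonist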
# Ga16 nonsel ag: nonselective Ga16 agonist in TAAR1 antagonist counter-screen | Ga16-expressing cells, calcium fluorescence, agonist counterscreen | AID 651953 | activation, % at 3 µM | 2,400 tested, 18% active | shares compounds with TAAR1 antagonist; in the data active = activation above about 12%;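 also: 0% = vehicle wells and 100% = saturating stimulus response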
# TAAR1 ag counter: counter-screen for human TAAR1 antagonists: TAAR1 agonists; shares compounds with TAAR1 antagonist; hTAAR1 cell line, fluorescence activation, agonist mode; activation, % at 3 µM; 2,400 tested, 2% active; AID 651955; in the data active = activation above about 37%;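 also: CHO cells stably expressing TAAR1 with calcium dye readout; 0% = DMSO vehicle and 100% = full agonist response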
# The depositor's hits bear a star; . = no result given. A selection: hits, their analogues and other compounds. The true share with any hit is near 4.6%.
SMILES,OX1R antag-1,CHO parental Ca,GPR7 antagonist,TAAR1 agonist,OX1R antag-2,TAAR1 antagonist,nonsel antag count,TAAR1 ant conf,Ga16 nonsel ag,TAAR1 ag counter
Cc1cccc(NC(=O)C2CCN(S(=O)(=O)c3c(C)c(C)cc(C)c3C)CC2)n1,-18.8,-37.3,.,-0.1,10.0,78.0*,23.6*,50.3*,5.1,7.0
Cc1cccc(-c2c3c(=O)n(C)c(=O)n(C)c3cn2C(C)C)c1,-16.9,-22.1,-13.7,1.4,19.1,13.4,.,.,.,.
CC1C(=O)N(Cc2cn(CCC3OCCO3)nn2)CCS(=O)(=O)N1Cc1ccc(-c2ccc(Cl)c(Cl)c2)cc1 (configuration not stated),.,.,.,19.7,.,75.2*,37.9*,41.2,14.8*,8.7
COc1cc(-c2nc3ccc(C)cn3c2NCc2ccccc2)ccc1SC1CCCCC1,-31.2,-22.0,.,5.6,37.9,53.8*,24.6*,30.5,1.7,-0.3
N#C/C(=C\Nc1ccccc1O)c1nc2ccccc2o1,23.2,18.2,0.9,8.9,37.3,87.4*,48.2*,73.4*,10.3,13.4
COc1ccc(-c2cc(C(=O)Nc3c(C)n(C)n(-c4ccccc4)c3=O)c3ccccc3n2)cc1,-34.6,-15.6,-9.7,14.7,6.0,58.5*,25.6*,40.1,7.8,8.1
COC(=O)C1(C(=O)OC)C2CCCCC2N(S(=O)(=O)c2ccc(C)cc2)[C@@H]1CC(C)=O (some centres not stated),.,.,.,-1.0,.,10.5,.,.,.,.
O=C(O)c1ccc(N2CCN(C(c3ccccc3)c3ccccc3)CC2)c([N+](=O)[O-])c1,-6.5,3.9,-12.4,0.1,-3.5,29.8,.,.,.,.
COc1ccccc1C(=O)N1CCN(C(=O)[C@H]2O[C@@H](n3ccc(N)nc3=O)[C@H](O)[C@@H]2O)CC1,.,.,.,1.2,.,-10.5,.,.,.,.
COc1ccccc1-c1cc(NC(C)=O)c2ncc(-c3cccc(C(C)=O)c3)n2c1,.,.,.,3.3,.,85.9*,32.4*,52.9*,6.7,2.6
COc1ccc(-c2c(C#N)c(N)nc3c2CCc2ccccc2-3)cc1OC,-5.8,-10.3,2.1,22.6,3.3,60.1*,31.3*,51.7*,9.2,24.2
CC(C)COc1ccc(C(=O)N/N=C/c2ccoc2)cc1,-20.9,2.1,-10.6,-1.1,44.0,62.3*,13.2,36.9,8.4,10.4
COc1cc(C(=O)NC2CCCCN(C)C2=O)cc(OC)c1OC (configuration not stated),.,.,.,0.7,.,-1.1,.,.,.,.
CCn1c(NC(=O)c2cccc(Cn3cc(Cl)cn3)c2)nc2ccccc21,-24.0,-5.8,-8.8,4.8,23.8,65.6*,26.4*,39.0,5.0,7.2
COc1ccc(CCNC(=O)c2ccc(-c3ccc([N+](=O)[O-])cc3)o2)cc1OC,1.3,-0.1,-5.8,13.0,13.5,61.1*,22.0*,34.4,11.1,9.6
COc1ccc(-c2nc(CS(=O)CC(=O)NCCc3ccc(OC)c(OC)c3)c(C)o2)cc1 (configuration not stated),-22.1,-1.6,-10.8,-0.9,9.4,3.1,.,.,.,.
Cc1c(-n2c(O)c(C3=c4ccccc4=NC3=O)sc2=O)c(=O)n(-c2ccccc2)n1C,-12.7,-6.5,-8.2,13.2,15.2,6.5,.,.,.,.
CCOC(=O)c1c(C)[nH]c(C)c1C(=O)CSc1nc2ccccc2c(=O)n1-c1ccccc1C,-35.4,-35.1,-7.9,13.8,25.8,56.8*,26.0*,47.2,7.1,13.8
CN(NC(=O)C(=O)NCc1ccco1)C(=O)NC1CCCCC1,.,.,.,1.2,.,-2.4,.,.,.,.
COc1ccc(C(=O)OCC(=O)Nc2c(C)n(C)n(-c3ccccc3)c2=O)cc1,-6.3,-11.1,.,0.3,2.4,-19.8,.,.,.,.
COc1ccc(Nc2ncc(C(=O)N3CCN(Cc4ccccc4)CC3)c3ccccc23)cc1,-24.6,-9.1,-0.8,18.2,5.0,67.4*,33.4*,51.5*,14.1*,13.2

# Screening results: PubChem BioAssay, The Scripps Research Institute Molecular Screening Center
